Assay results reported in ChEMBL document CHEMBL1138243, “Design of mechanism-based inhibitors of transthyretin amyloidosis: studies with biphenyl ethers and new structural templates” (J Med Chem, 2007).
Several values for one entry are separate records, joined by “and”; a condition that tells them apart may be missing. Identical values can stand only once.

Experiments:
Transthyretin [1] = molecular target: T1, Transthyretin (Homo sapiens, UniProt P02766); test: Inhibition of transthyretin fibril formation at pH 4.4 at 100 uM; assay type: functional
Method in brief: (§1)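 Library screen of acid-mediated TTR fibril formation at pH 4.4 with inhibitor at 100 µM. TTR was at 7.2 µM.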

Transthyretin [2] = molecular target: T1, Transthyretin; test: Inhibition of transthyretin amyloidosis assessed as fibril formation pH 4.4 at 100 uM; assay type: functional; method in brief: as §1

Cn1c(=O)c2c(nc(Oc3ccc(-n4cnnn4)cc3)n2C)n(C)c1=O
inhibition (Transthyretin [1]): 0% | percent fibril formation relative to control (Transthyretin [2]): 155%

COc1ccc(C2NC(C(=O)O)CS2)cc1OC (centres undefined)
inhibition (Transthyretin [1]): 0% | percent fibril formation relative to control (Transthyretin [2]): 129%

O=c1c2sccc2n(Cc2ccc(F)cc2Cl)c(=O)n1-c1cc(F)ccc1F
inhibition (Transthyretin [1]): 0% | percent fibril formation relative to control (Transthyretin [2]): 117%

CCCCC1NC(C(=O)O)CS1 (centres undefined)
inhibition (Transthyretin [1]): 0% | percent fibril formation relative to control (Transthyretin [2]): 128%

O=C1NC(=S)S/C1=C\c1ccc(-c2cc(Cl)ccc2Cl)o1
inhibition (Transthyretin [1]): 0% | percent fibril formation relative to control (Transthyretin [2]): 286%

Cc1nc2c(C(=O)NCCC(C)C)cnn2c(O)c1Cc1ccccc1F
inhibition (Transthyretin [1]): 91.7% | percent fibril formation relative to control (Transthyretin [2]): -86.7%

Cc1ccccc1C1=N/C(=C\c2sccc2C)C(=O)O1
inhibition (Transthyretin [1]): 0% | percent fibril formation relative to control (Transthyretin [2]): 115%

CCOC(=O)c1sc(=S)n(-c2cccc3ccccc23)c1N
inhibition (Transthyretin [1]): 0% | percent fibril formation relative to control (Transthyretin [2]): 146%

O=C(O)C1CSC(c2ccc(Cl)cc2)N1 (centres undefined)
inhibition (Transthyretin [1]): 0% | percent fibril formation relative to control (Transthyretin [2]): 142%

CCc1ccc(Oc2cc(F)nc(N)n2)cc1
inhibition (Transthyretin [1]): 9.71% | percent fibril formation relative to control (Transthyretin [2]): 10.4%

NC(=O)CSc1ncc(-c2ccc(Cl)cc2)[nH]1
inhibition (Transthyretin [1]): 60.8% | percent fibril formation relative to control (Transthyretin [2]): 39.2%

Clc1ccc2nc(-c3ccc(Cl)s3)c(NC3CCCCC3)n2c1
inhibition (Transthyretin [1]): 0% | percent fibril formation relative to control (Transthyretin [2]): 138%

COc1ccc(/C=C2\SC(=S)N(c3ccc(O)cc3)C2=O)cc1
inhibition (Transthyretin [1]): 0% | percent fibril formation relative to control (Transthyretin [2]): 281%

O=C1CSC(c2ccc(Cl)cc2Cl)N1c1ccc(Cl)cc1 (centres undefined)
inhibition (Transthyretin [1]): 79.7% | percent fibril formation relative to control (Transthyretin [2]): 20.3%

CCOC(=O)c1c(N)sc(C(=O)Nc2cc(C)cc(C)c2)c1C
inhibition (Transthyretin [1]): 12.2% | percent fibril formation relative to control (Transthyretin [2]): 87.8%

O=C(O)C1CSC(c2cccnc2)N1 (centres undefined)
inhibition (Transthyretin [1]): 0% | percent fibril formation relative to control (Transthyretin [2]): 144%

O=C(Nc1c2c(nn1-c1cccc(Cl)c1)C[S+]([O-])C2)c1ccccc1F (centres undefined)
inhibition (Transthyretin [1]): 10.4% | percent fibril formation relative to control (Transthyretin [2]): 89.5%

Nc1cc(O)nc(SCC(=O)N2CCOCC2)n1
inhibition (Transthyretin [1]): 0% | percent fibril formation relative to control (Transthyretin [2]): 112%

CC(C)C(=O)NC(c1ccccc1)c1ccc2cccnc2c1O (centres undefined)
inhibition (Transthyretin [1]): 95.4% | percent fibril formation relative to control (Transthyretin [2]): 4.6%

O=C1OC(c2ccc(Cl)cc2Cl)=N/C1=C\c1cccs1
inhibition (Transthyretin [1]): 0% | percent fibril formation relative to control (Transthyretin [2]): 136%

Clc1ccccc1C1CC(c2cccs2)Nc2nnnn21 (centres undefined)
inhibition (Transthyretin [1]): 100% | percent fibril formation relative to control (Transthyretin [2]): 0%

O=c1/c(=C\c2ccccc2Cl)sc2nc3ccccc3n12
inhibition (Transthyretin [1]): 29.1% | percent fibril formation relative to control (Transthyretin [2]): 71%

Cc1cc(C(=O)Nc2cc(Cl)ccc2O)no1
inhibition (Transthyretin [1]): 3.18% and 0%

O=C(O)c1ccc(Cl)c(N2C(=O)C3C4CCC(C4)C3C2=O)c1 (stereo in doubt; 33)
inhibition (Transthyretin [1]): 37.8% | percent fibril formation relative to control (Transthyretin [2]): 62.2%

Cn1ncc(/N=C/c2ccccc2O)c1C(=O)N1CCOCC1
inhibition (Transthyretin [1]): 50% | percent fibril formation relative to control (Transthyretin [2]): 50%

O=C(NC1CC1)c1cc(Sc2cccc(Cl)c2)nc2ccccc12
inhibition (Transthyretin [1]): 58.2% | percent fibril formation relative to control (Transthyretin [2]): 41.8%

O=C(O)CCc1nc(-c2cccs2)no1
inhibition (Transthyretin [1]): 67.9% | percent fibril formation relative to control (Transthyretin [2]): 32.1%

O=C1OC(c2ccc(Cl)cc2Cl)=N/C1=C/c1ccc(Cl)c(Cl)c1
inhibition (Transthyretin [1]): 0% | percent fibril formation relative to control (Transthyretin [2]): 138%

Cc1ccccc1Nc1c(-c2ccc(Cl)s2)nc2ccc(Cl)cn12
inhibition (Transthyretin [1]): 0% | percent fibril formation relative to control (Transthyretin [2]): 306%

CSC1=NSC2=NC(=O)/C(=C\c3ccc[nH]3)C(=N)N12
inhibition (Transthyretin [1]): 0% | percent fibril formation relative to control (Transthyretin [2]): 202%

Cc1ccc2nc(-c3ccc(Cl)s3)c(Nc3ccc(Cl)cc3)n2c1
inhibition (Transthyretin [1]): 0% | percent fibril formation relative to control (Transthyretin [2]): 113%

CCN1C(=O)/C(=C/c2ccc(N(CC)CC)cc2O)SC1=S
inhibition (Transthyretin [1]): 0% | percent fibril formation relative to control (Transthyretin [2]): 177%

Fc1ccccc1NC(=S)N(CCCN1CCOCC1)Cc1cccnc1
inhibition (Transthyretin [1]): 0.7% | percent fibril formation relative to control (Transthyretin [2]): 99.3%

Nc1nc(F)cc(Oc2ccc(F)cc2)n1
inhibition (Transthyretin [1]): 16% | percent fibril formation relative to control (Transthyretin [2]): 84%

FC(F)(F)c1cccc(NC(=S)N(CCCN2CCCCC2)Cc2cccs2)c1
inhibition (Transthyretin [1]): 13.3% | percent fibril formation relative to control (Transthyretin [2]): 86.7%

O=C(O)c1ccc(Cl)c(N2C(=O)C3C4CCC(C4)C3C2=O)c1 (stereo in doubt; 34)
inhibition (Transthyretin [1]): 0% | percent fibril formation relative to control (Transthyretin [2]): 104%

COc1ccc(NC(=S)N(CCCN2CCOCC2)Cc2cccnc2)cc1
inhibition (Transthyretin [1]): 1.4% | percent fibril formation relative to control (Transthyretin [2]): 98.6%

Cc1nc2ccc(Cl)cc2c(O)c1CN1CCCC1
inhibition (Transthyretin [1]): 18.2% | percent fibril formation relative to control (Transthyretin [2]): 81.8%

CCOC(=O)c1sc(=S)n(-c2ccc(Br)cc2)c1N
inhibition (Transthyretin [1]): 0% | percent fibril formation relative to control (Transthyretin [2]): 164%

O=C1/C(=C/c2ccc(Cl)cc2Cl)SC(=S)N1c1ccc(O)cc1
inhibition (Transthyretin [1]): 0% | percent fibril formation relative to control (Transthyretin [2]): 291%

Cc1nc2c(ccc3ccccc32)c(O)c1CN1CCOCC1
inhibition (Transthyretin [1]): 30.4% | percent fibril formation relative to control (Transthyretin [2]): 69.6%

Cc1ccc2nc(Nc3nc(O)c4ccccc4n3)nc(C)c2c1
inhibition (Transthyretin [1]): 31.1% | percent fibril formation relative to control (Transthyretin [2]): 68.9%

COc1cc(/C=C2\SC(=S)N(c3ccc(O)cc3)C2=O)ccc1O
inhibition (Transthyretin [1]): 0% | percent fibril formation relative to control (Transthyretin [2]): 230%

O=C(O)c1cccc(-c2ccc(/C=C3/SC(=S)N(c4cccc(C(F)(F)F)c4)C3=O)o2)c1
inhibition (Transthyretin [1]): 0% | percent fibril formation relative to control (Transthyretin [2]): 449%

O=C(O)CCCCCN1C(=O)/C(=C/c2c[nH]c3ccccc23)SC1=S
inhibition (Transthyretin [1]): 0% | percent fibril formation relative to control (Transthyretin [2]): 126%

O=C(CSc1nccn1-c1cccc(Cl)c1)Nc1cccc2ccccc12
inhibition (Transthyretin [1]): 0% | percent fibril formation relative to control (Transthyretin [2]): 122%

COc1ccc(NC(=S)N(CCCN2CCOCC2)Cc2cccs2)cc1
inhibition (Transthyretin [1]): 0% | percent fibril formation relative to control (Transthyretin [2]): 102%

O=C(NC(c1ccccc1)c1cc(Cl)c2cccnc2c1O)c1cccnc1 (centres undefined)
inhibition (Transthyretin [1]): 70.4% | percent fibril formation relative to control (Transthyretin [2]): 29.6%

CCOc1cccc2c1OC(c1cccc(Cl)c1)N1N=C(c3cccs3)CC21 (centres undefined)
inhibition (Transthyretin [1]): 0%

CCOC(=O)c1c(N)sc(C(=O)NC2CCCCC2)c1C
inhibition (Transthyretin [1]): 41.9% | percent fibril formation relative to control (Transthyretin [2]): 58.1%

CSC1=NSC2=NC(=O)/C(=C\c3ccc(Cl)cc3)C(=N)N12
inhibition (Transthyretin [1]): 32.9% | percent fibril formation relative to control (Transthyretin [2]): 67.1%

Cc1ccc(C2NC(C(=O)O)CS2)cc1 (centres undefined)
inhibition (Transthyretin [1]): 85.7% | percent fibril formation relative to control (Transthyretin [2]): 14.3%

Oc1ccc(-c2nc3ncccn3c2Nc2ccc(Cl)cc2)cc1
inhibition (Transthyretin [1]): 0% | percent fibril formation relative to control (Transthyretin [2]): 135%

Oc1ccc(-c2n[nH]c(=S)o2)cc1
inhibition (Transthyretin [1]): 80.8% | percent fibril formation relative to control (Transthyretin [2]): 19.2%

O=C(O)C1CSC(c2ccc(O)cc2)N1 (centres undefined)
inhibition (Transthyretin [1]): 0% | percent fibril formation relative to control (Transthyretin [2]): 120%

Cc1ccn2c(Nc3ccccc3C)c(-c3ccc(O)cc3)nc2c1
inhibition (Transthyretin [1]): 0% | percent fibril formation relative to control (Transthyretin [2]): 130%

Cc1ccn2c(Nc3ccc(F)cc3)c(-c3ccccn3)nc2c1
inhibition (Transthyretin [1]): 0% | percent fibril formation relative to control (Transthyretin [2]): 162%

O=C(c1cc(-c2ccc(Cl)s2)nc2ccccc12)N1CCOCC1
inhibition (Transthyretin [1]): 0% | percent fibril formation relative to control (Transthyretin [2]): 156%

O=C(NC(c1ccco1)c1cc(Cl)c2cccnc2c1O)c1cccnc1 (centres undefined)
inhibition (Transthyretin [1]): 63.3% | percent fibril formation relative to control (Transthyretin [2]): 36.7%

O=C(c1cnc(Nc2ccc(F)cc2)c2ccccc12)n1ccnc1
inhibition (Transthyretin [1]): 0%

Cc1nc2c(C(=O)NCc3ccc(F)cc3)cnn2c(O)c1Cc1ccccc1F
inhibition (Transthyretin [1]): 53.1% | percent fibril formation relative to control (Transthyretin [2]): 46.9%

O=C(O)C1CSC(c2ccc(Cl)c(Cl)c2)N1 (centres undefined)
inhibition (Transthyretin [1]): 0% | percent fibril formation relative to control (Transthyretin [2]): 102%

Cc1nc2c(ccc3ccccc32)c(O)c1CN1CCCC1
inhibition (Transthyretin [1]): 33.1% | percent fibril formation relative to control (Transthyretin [2]): 66.9%

CCCCN(CC)Cc1c(C)nc2c(ccc3ccccc32)c1O
inhibition (Transthyretin [1]): 24.3% | percent fibril formation relative to control (Transthyretin [2]): 75.7%

CCC(=O)NC(c1ccc2c(c1)OCO2)c1cc(Cl)c2cccnc2c1O (centres undefined)
inhibition (Transthyretin [1]): 58.1% | percent fibril formation relative to control (Transthyretin [2]): 41.9%

Oc1ccc(Nc2nc(-c3ccc(Cl)cc3)nc3ccccc23)cc1
inhibition (Transthyretin [1]): 4.06% | percent fibril formation relative to control (Transthyretin [2]): 96%

O=C1/C(=C\c2ccco2)SC(=S)N1c1cccc(F)c1
inhibition (Transthyretin [1]): 0% | percent fibril formation relative to control (Transthyretin [2]): 340%

O=C1/C(=C\c2ccc(-c3ccc(Cl)cc3)o2)SC(=S)N1c1cccc(Cl)c1
inhibition (Transthyretin [1]): 0% | percent fibril formation relative to control (Transthyretin [2]): 107%

O=C(Nc1c2c(nn1-c1ccc(F)cc1)C[S+]([O-])C2)c1ccccc1F (centres undefined)
inhibition (Transthyretin [1]): 0% | percent fibril formation relative to control (Transthyretin [2]): 104%

O=C1OC(/C=C/c2ccc(Cl)cc2Cl)=NC/1=C\c1cccs1
inhibition (Transthyretin [1]): 0% | percent fibril formation relative to control (Transthyretin [2]): 294%

O=C1/C(=C\c2cccc(O)c2)SC(=S)N1c1ccc(F)cc1
inhibition (Transthyretin [1]): 0% | percent fibril formation relative to control (Transthyretin [2]): 309%

O=C(NCc1ccco1)c1cc(Sc2cccc(Cl)c2)nc2ccccc12
inhibition (Transthyretin [1]): 39.3% | percent fibril formation relative to control (Transthyretin [2]): 60.7%

O=C(O)C1CSC(c2c(F)cccc2Cl)N1 (centres undefined)
inhibition (Transthyretin [1]): 79.7% | percent fibril formation relative to control (Transthyretin [2]): 20.3%

CSC1=NSC2=NC(=O)/C(=C\c3ccc(O)cc3)C(=N)N12
inhibition (Transthyretin [1]): 27.3% | percent fibril formation relative to control (Transthyretin [2]): 72.7%

Cc1ccc2nc(NC(=O)c3ccccc3O)sc2c1
inhibition (Transthyretin [1]): 0% | percent fibril formation relative to control (Transthyretin [2]): 368%

NN1C(=O)/C(=C\c2ccc(Cl)cc2)NC1=S
inhibition (Transthyretin [1]): 0% | percent fibril formation relative to control (Transthyretin [2]): 131%

COC(=O)c1sc(=S)n(-c2ccc(Cl)c(Cl)c2)c1N
inhibition (Transthyretin [1]): 15.6% | percent fibril formation relative to control (Transthyretin [2]): 84.5%

COc1cc(C2NC(C(=O)O)CS2)ccc1O (centres undefined)
inhibition (Transthyretin [1]): 0% | percent fibril formation relative to control (Transthyretin [2]): 116%

O=C1CCCC2=C1C(c1cccc(O)c1)NC(=S)N2 (centres undefined)
inhibition (Transthyretin [1]): 0% | percent fibril formation relative to control (Transthyretin [2]): 106%

O=C(O)C1CSC(c2ccc(Cl)cc2Cl)N1 (centres undefined)
inhibition (Transthyretin [1]): 77.7% | percent fibril formation relative to control (Transthyretin [2]): 22.3%

O=[N+]([O-])c1ccc(Cl)cc1Sc1nc2ccccc2s1
inhibition (Transthyretin [1]): 91.8% | percent fibril formation relative to control (Transthyretin [2]): 8.2%
